Experiments:
[1] = Growth inhibition of human HCC2998 cells assessed as cell growth at 10^-7 M incubated for 48 hrs by sulforhodamine B assay; format: functional; conditions: HCC 2998, 48 h, read-out: Activity
Procedure, shortened: (§1)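 Cells seeded at 5,000–40,000/well according to doubling time and preincubated 24 h at 37 °C, 5% CO2. Time-zero plates were TCA-fixed. DMSO concentrate was diluted in medium with 50 µg/ml gentamicin to give five concentrations (10-fold or ½ log steps), then exposed 48 h. Cells were TCA-fixed, stained with 0.4% SRB and read at 515 nm. Percent growth was taken against time-zero and control; GI50, TGI and LC50 derived.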

[2] = Growth inhibition of human DU145 cells assessed as cell growth at 10^-6 M incubated for 48 hrs by sulforhodamine B assay; format: functional; conditions: DU-145, 48 h, read-out: Activity; procedure, shortened: as §1
[3] = Growth inhibition of human PC3 cells assessed as cell growth at 10 uM incubated for 48 hrs by sulforhodamine B assay; format: functional; conditions: PC-3, 48 h, read-out: Activity
[4] = Growth inhibition of human UO31 cells assessed as cell growth at 10^-8 M incubated for 48 hrs by sulforhodamine B assay; format: functional; conditions: UO-31, 48 h, read-out: Activity
Malme-3M = experiment: Growth inhibition of human MALME-3M cells assessed as cell growth at 10^-8 M incubated for 48 hrs by sulforhodamine B assay; format: functional; conditions: read-out: Activity
NCI-H522 = experiment: Growth inhibition of human NCI-H522 cells assessed as cell growth at 10^-7 M incubated for 48 hrs by sulforhodamine B assay; format: functional; conditions: NCI-H522, 48 h, read-out: Activity
[5] = Growth inhibition of human COLO205 cells assessed as cell growth at 10 uM incubated for 48 hrs by sulforhodamine B assay; format: functional; conditions: COLO 205, 48 h, read-out: Activity
Procedure, shortened: (§2)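 Primary screen at one dose (10 µM) across 60 human cancer cell lines. Readout was growth percent relative to untreated control and time-zero.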

CCRF-CEM = experiment: Growth inhibition of human CCRF-CEM cells assessed as cell growth at 10^-6 M incubated for 48 hrs by sulforhodamine B assay; format: functional; conditions: read-out: Activity
Procedure, shortened: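 Leukemia line in the five-dose format: five concentrations from 10-fold or ½-log serial dilutions. Plated at 5,000–40,000 cells per well, preincubated 24 h, then compound added for 48 h at 37 °C, 5% CO₂. Sulforhodamine B absorbance read at 515 nm. Growth is computed against time-zero (Tz) and control (C) readings; GI₅₀ is where [(Ti−Tz)/(C−Tz)]×100 = 50.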

KM12 = experiment: Growth inhibition of human KM12 cells assessed as cell growth at 10^-6 M incubated for 48 hrs by sulforhodamine B assay; format: functional; conditions: KM12, 48 h, read-out: Activity
Albumin = Albumin (Bos taurus, UniProt P02769); experiment: Binding affinity to bovine serum albumin assessed as enhancement in emission spectra up to 20 uM by fluorescence spectroscopic analysis relative to control; format: ADME; conditions: cattle, isolated protein
Chain of Albumin (P02769 whole entry): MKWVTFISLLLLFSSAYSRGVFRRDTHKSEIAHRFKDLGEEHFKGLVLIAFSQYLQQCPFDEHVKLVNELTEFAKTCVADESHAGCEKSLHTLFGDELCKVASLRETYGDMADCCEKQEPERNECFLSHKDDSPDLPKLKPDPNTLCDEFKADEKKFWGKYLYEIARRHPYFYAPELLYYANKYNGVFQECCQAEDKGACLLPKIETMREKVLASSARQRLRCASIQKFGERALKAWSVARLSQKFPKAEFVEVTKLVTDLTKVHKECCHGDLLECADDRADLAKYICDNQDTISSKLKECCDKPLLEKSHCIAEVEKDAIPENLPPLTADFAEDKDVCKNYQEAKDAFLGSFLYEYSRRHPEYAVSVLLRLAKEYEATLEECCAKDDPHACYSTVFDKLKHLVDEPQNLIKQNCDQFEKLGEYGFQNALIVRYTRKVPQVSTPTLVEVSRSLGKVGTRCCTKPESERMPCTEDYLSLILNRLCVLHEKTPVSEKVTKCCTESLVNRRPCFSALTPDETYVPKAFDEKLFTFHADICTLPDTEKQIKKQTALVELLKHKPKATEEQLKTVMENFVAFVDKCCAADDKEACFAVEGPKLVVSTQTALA
Procedure, shortened: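 Fluorescence titration of 10 µM BSA in 0.1 M phosphate buffer pH 7.4 with compound at 0–20 µM, diluted from DMSO stocks. Excitation 280 nm, slit 10 nm, 1 cm quartz cell, 300 K. Changes in the 350 nm Trp emission, new bands near 370–373 nm and isoemissive points are read against BSA alone.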

[6] = Growth inhibition of human MOLT4 cells assessed as cell growth at 10 uM incubated for 48 hrs by sulforhodamine B assay; format: functional; conditions: MOLT-4, 48 h, read-out: Activity
T47D = experiment: Growth inhibition of human T47D cells assessed as cell growth at 10^-7 M incubated for 48 hrs by sulforhodamine B assay; format: functional; conditions: read-out: Activity
[7] = Growth inhibition of human OVCAR5 cells assessed as cell growth at 10 uM incubated for 48 hrs by sulforhodamine B assay; format: functional; conditions: OVCAR-5, 48 h, read-out: Activity
[8] = Growth inhibition of human HCT15 cells assessed as cell growth at 10 uM incubated for 48 hrs by sulforhodamine B assay; format: functional; conditions: HCT-15, 48 h, read-out: Activity; procedure, shortened: as §2
SK-MEL-28 = experiment: Growth inhibition of human SK-MEL-28 cells assessed as cell growth at 10^-6 M incubated for 48 hrs by sulforhodamine B assay; format: functional; conditions: SK-MEL-28, 48 h, read-out: Activity
[9] = Growth inhibition of human SF268 cells incubated for 48 hrs by sulforhodamine B assay; format: functional; conditions: SF-268, 48 h
Procedure, shortened: (§3)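 Cells were plated at 5,000–40,000 per well according to doubling time and preincubated 24 h at 37 °C in 5% CO2; time-zero plates were then TCA-fixed. Five concentrations (10-fold or ½-log dilutions, DMSO stock) were incubated 48 h. Cells were TCA-fixed, stained with 0.4% SRB and read at 515 nm. GI50 was taken where [(Ti−Tz)/(C−Tz)]×100 = 50.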

[10] = Growth inhibition of human Hs 578T cells assessed as cell growth at 10 uM incubated for 48 hrs by sulforhodamine B assay; format: functional; conditions: read-out: Activity
[11] = Growth inhibition of human SF295 cells assessed as cell growth at 10^-6 M incubated for 48 hrs by sulforhodamine B assay; format: functional; conditions: SF-295, 48 h, read-out: Activity
[12] = Growth inhibition of human COLO205 cells assessed as cell growth at 10^-6 M incubated for 48 hrs by sulforhodamine B assay; format: functional; conditions: COLO 205, 48 h, read-out: Activity; procedure, shortened: as §1
[13] = Growth inhibition of human RPMI8226 cells assessed as cell growth at 10 uM incubated for 48 hrs by sulforhodamine B assay; format: functional; conditions: RPMI-8226, 48 h, read-out: Activity
ACHN = experiment: Growth inhibition of human ACHN cells assessed as cell growth at 10^-5 M incubated for 48 hrs by sulforhodamine B assay; format: functional; conditions: read-out: Activity
Procedure, shortened: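 Five-dose assay: five concentrations from 10-fold or ½-log serial dilutions. Cells are plated at 5,000–40,000 per well according to doubling time, grown 24 h, then exposed 48 h at 37 °C, 5% CO₂. Fixed with cold 50% TCA (final addition) for 60 min at 4 °C and stained with 0.4% SRB in 1% acetic acid. Bound dye is solubilized in 10 mM Tris base and read at 515 nm. GI₅₀ is where [(Ti−Tz)/(C−Tz)]×100 = 50, with a time-zero plate as Tz.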

[14] = Growth inhibition of human DU145 cells assessed as cell growth at 10^-7 M incubated for 48 hrs by sulforhodamine B assay; format: functional; conditions: DU-145, 48 h, read-out: Activity; procedure, shortened: as §1
SR = experiment: Growth inhibition of human SR cells assessed as cell growth at 10^-8 M incubated for 48 hrs by sulforhodamine B assay; format: functional; conditions: read-out: Activity
K562 = experiment: Growth inhibition of human K562 cells assessed as cell growth at 10^-5 M incubated for 48 hrs by sulforhodamine B assay; format: functional; conditions: K562, 48 h, read-out: Activity
[15] = Growth inhibition of human OVCAR5 cells incubated for 48 hrs by sulforhodamine B assay; format: functional; conditions: OVCAR-5, 48 h; procedure, shortened: as §3
[16] = read-out: LC50 (the source's name)
[17] = read-out: pLC50 (the source's name) (converted)

c1ccc(-c2nc(Nc3ccc(-c4nc5ccccc5[nH]4)cc3)nc(N3CCOCC3)n2)cc1
growth at 0.1 µM [1]: 97% | growth at 1 µM [2]: 63% | growth at 10 µM [3]: -35.5% | growth at 0.01 µM [4]: 82% | growth at 0.01 µM (Malme-3M): 106% | growth at 0.1 µM (NCI-H522): 101% | growth at 10 µM [5]: -68.8% | growth at 1 µM (CCRF-CEM): 32% | growth at 1 µM (KM12): 85% | Activity (Albumin): 22.78% | growth at 10 µM [6]: -37.8% | growth at 0.1 µM (T47D): 109% | growth at 10 µM [7]: 0.63% | growth at 10 µM [8]: -68.9% | growth at 1 µM (SK-MEL-28): 82% | GI50 ([9]; read-out: GI50): 1.64 µM | CC50 [9, 16]: 6.39 µM | TGI ([9]; read-out: TGI): 3.24 µM | GI50 ([9]; read-out: pGI50 (converted)): 1.62 µM | CC50 [9, 17]: 6.46 µM | TGI ([9]; read-out: pTGI (converted)): 3.24 µM | growth at 10 µM [10]: -39.9% | growth at 1 µM [11]: 64% | growth at 1 µM [12]: 72% | growth at 10 µM [13]: -22.6% | growth at 10 µM (ACHN): -82% | growth at 0.1 µM [14]: 95% | growth at 0.01 µM (SR): 100% | growth at 10 µM (K562): -54% | GI50 ([15]; read-out: GI50): 2.16 µM | CC50 [15, 16]: 7.49 µM | TGI ([15]; read-out: TGI): 4.02 µM | GI50 ([15]; read-out: pGI50 (converted)): 2.14 µM | CC50 [15, 17]: 7.41 µM | TGI ([15]; read-out: pTGI (converted)): 3.98 µM

Reference: ChEMBL document CHEMBL3808334, “Synthesis and in vitro evaluation of novel triazine analogues as anticancer agents and their interaction studies with bovine serum albumin” (Eur J Med Chem, 2016)
